Source: PubChem (Johns Hopkins Ion Channel Center)
An excerpt weighted towards active compounds, which were near 3.1% of everything screened.
KCNQ1 inh: human KCNQ1 channel inhibition. B-score at 10 µM. P51787. CHO-K1 KCNQ1, FluxOR thallium flux fluorescence; stronger effect = higher value. AID 2642. hit rate 1.3% among 310,000;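 active means compounds whose thallium flux B-score, printed positive for inhibition, exceeds three library SD while starting fluorescence stays within three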;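 further: channel opened by potassium depolarization with thallium stimulus after 20 min compound exposure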
KCNK3 block: human KCNK3 channel inhibition, primary screen | O14649 | CHO-KCNK3 thallium flux, FluxOR fluorescence; stronger effect = lower value | B-score at 10 µM | hit rate 0.84% among 340,000 | AID 602410;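 active means B-score under library mean minus 4 SD, starting fluorescence ratio at most library mean plus 5 SD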;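 further: more negative B-score means stronger inhibition of thallium flux through KCNK3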
KCNQ1 act: potentiators or activators of human KCNQ1 potassium channel | P51787 | CHO-K1 KCNQ1, thallium flux FluxOR fluorescence; stronger effect = higher value | B-score at 10 µM | hit rate 0.35% among 310,000;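 active means fluorescence ratio B-score, a plate-corrected score, at least three library SD, with initial intensity B-score within 5 SD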
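Medium – assay buffer, equal DMSO in all wells · Material – CHO-K1 cell line with stable KCNQ1 potassium channel expression · Signal – kinetic FluxOR thallium fluorescence, 10-s 1-Hz baseline, 110-s post-stimulus read · Compound – single concentration per compound, DMSO matched to controls · Schedule – 37 °C overnight plating, 90-min dark dye load, 20-min compound pretreatment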
KCNK9 inh: human KCNK9 channel inhibition; hit rate 1.2% among 310,000; Q9NPC2; AID 488922; HEK293 KCNK9, FluxOR thallium flux fluorescence; stronger effect = lower value; B-score at 10 µM;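 active means ratio B-score over 3 SD below the library mean, with starting fluorescence within 5 SD of its mean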;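 further: negative B-score means less thallium flux so channel inhibition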
hERG rescue: shields human hERG channel from block by proarrhythmic agents; hit rate 0.51% among 310,000; CHO-hERG, FluxOR thallium flux, dofetilide IC70 present; activation (rescue from dofetilide block), less the hit threshold, % at 10 µM; Q12809; AID 1511;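 active means activation above the mean of controls blocked by dofetilide plus 5 SD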;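 further: thallium influx through hERG after potassium depolarization seen as dye fluorescence rise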
Target sequence (Q12809 whole entry, looked up): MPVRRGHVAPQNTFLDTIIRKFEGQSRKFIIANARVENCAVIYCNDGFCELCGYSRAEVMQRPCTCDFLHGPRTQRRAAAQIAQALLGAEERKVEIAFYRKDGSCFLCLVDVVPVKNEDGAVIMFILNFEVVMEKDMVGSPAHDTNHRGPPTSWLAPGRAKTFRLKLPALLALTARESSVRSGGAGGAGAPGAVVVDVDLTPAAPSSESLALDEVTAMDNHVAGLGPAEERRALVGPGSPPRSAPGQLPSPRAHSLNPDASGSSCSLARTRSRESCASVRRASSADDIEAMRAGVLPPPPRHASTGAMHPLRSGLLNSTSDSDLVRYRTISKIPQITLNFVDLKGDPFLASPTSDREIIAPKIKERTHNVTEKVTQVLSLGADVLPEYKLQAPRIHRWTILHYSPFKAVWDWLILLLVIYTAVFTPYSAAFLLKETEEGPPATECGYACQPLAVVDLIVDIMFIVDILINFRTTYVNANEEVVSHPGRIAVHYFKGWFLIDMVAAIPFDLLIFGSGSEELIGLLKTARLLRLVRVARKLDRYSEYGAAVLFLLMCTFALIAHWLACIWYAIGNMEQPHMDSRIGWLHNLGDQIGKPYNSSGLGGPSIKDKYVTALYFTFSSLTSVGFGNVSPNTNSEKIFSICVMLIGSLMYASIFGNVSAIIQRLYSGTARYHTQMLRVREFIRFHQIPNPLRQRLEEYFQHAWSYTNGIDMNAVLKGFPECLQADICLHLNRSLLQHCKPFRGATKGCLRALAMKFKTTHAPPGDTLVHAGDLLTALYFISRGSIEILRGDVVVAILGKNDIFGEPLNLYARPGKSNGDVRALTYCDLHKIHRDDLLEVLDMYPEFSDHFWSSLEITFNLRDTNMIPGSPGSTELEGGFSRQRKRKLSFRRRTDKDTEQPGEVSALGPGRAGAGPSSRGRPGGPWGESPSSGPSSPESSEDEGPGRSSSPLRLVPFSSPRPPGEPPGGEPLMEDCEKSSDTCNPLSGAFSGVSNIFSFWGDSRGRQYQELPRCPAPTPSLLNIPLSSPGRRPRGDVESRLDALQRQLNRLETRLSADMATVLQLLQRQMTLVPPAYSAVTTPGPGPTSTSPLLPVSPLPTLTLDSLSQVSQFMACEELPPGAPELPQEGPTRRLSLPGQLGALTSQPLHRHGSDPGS
KCNK9 block conf: confirmation of human KCNK9 potassium channel inhibitors; shares compounds with KCNK9 inh; HEK293 KCNK9 cells, FluxOR thallium flux fluorescence; inhibition, % at 10 µM; hit rate 43% among 4,900; AID 492992;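 active means thallium signal inhibited by more than 5 SD of the compound-free buffer control wells, on both duplicate plates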
Kir2-1 spec: tests whether KCNK9 modulators also affect mouse Kir2.1. inhibition, % at 10 µM. shares compounds with KCNK9 inh. AID 492993. Kir2.1 cells, FluxOR thallium flux fluorescence. hit rate 4% among 4,900;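 active means thallium signal drop more than 5 SD beyond the mean of the no-compound control wells, seen in both duplicate plates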;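 further: signal is fluorescence rise after thallium addition divided by baseline fluorescence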
HEK293 Tl ctr: second counter-screen for KCNK9 modulators: effect in non-induced cells; shares compounds with KCNK9 inh; non-induced KCNK9-HEK293, FluxOR thallium flux; inhibition, % at 10 µM; hit rate 40% among 4,900; AID 492997;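 active means thallium signal drop beyond 5 SD of the untreated control mean, on both duplicate plates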
Each line names hits and unclear results; the compound was inactive in the other large screens (follow-up assays come after a bar, where shown).

Cc1cnc(C(=O)OCC(=O)N2C(C)CCCC2C)cn1 (stereo not given)	none (no result: KCNQ1 inh, KCNQ1 act, KCNK9 inh, hERG rescue)
Cc1ccc(/C=N/NC(=O)c2nnn(-c3nonc3N)c2CNc2ccccc2)cc1	none
Cn1c(SCC(=O)N2c3ccccc3Sc3ccc(Cl)cc32)nnc1-c1ccco1	none (no result: KCNQ1 inh, KCNQ1 act, KCNK9 inh, hERG rescue)
CCN1CCN(c2ccc(S(=O)(=O)N3CCCCC3)cc2NC(=O)/C=C/c2ccc(Cl)cc2)CC1	none (no result: KCNQ1 inh, KCNQ1 act, KCNK9 inh, hERG rescue)
CC(C)(C)C1=NN(c2ccc([N+](=O)[O-])cc2)C(c2ccccc2)C1 (stereo not given)	KCNQ1 inh 9, KCNK9 inh -8.8 | KCNK9 block conf 44% | Kir2-1 spec inactive | HEK293 Tl ctr 48%
O=C(c1ccccc1)c1nc2ccccc2n(CCCn2c(=O)c(C(=O)c3ccccc3)nc3ccccc32)c1=O	none | KCNK9 block conf inactive | Kir2-1 spec inactive | HEK293 Tl ctr inactive
CC1CCN(C(=O)Nc2ccc3nsnc3c2)CC1	none
O=C(NNC(=O)C1CCC(C(=O)NNC(=O)c2cccs2)CC1)c1cccs1 (stereo not given)	none
COc1ccc(-c2csc(NC(C)c3nc4cc(Cl)c(Cl)cc4n3CCOCCO)n2)cc1 (stereo not given)	KCNK9 inh -8.58 | KCNK9 block conf 32.5% | Kir2-1 spec inactive | HEK293 Tl ctr 39.5%
Cc1ccc(-c2cc(C(=O)Nc3ccc(S(=O)(=O)Nc4onc(C)c4C)cc3)c3ccccc3n2)cc1	none | KCNK9 block conf inactive | Kir2-1 spec inactive | HEK293 Tl ctr inactive
Cc1oc(C)c2c(=O)ccc3c(c12)OC(N)=C(C#N)C3c1ccccc1 (stereo not given)	none
CCCC(=O)Nc1sc2c(c1C(=O)OCC)CC(C)(C)OC2	none
CCCn1c(=O)c(C(=O)Nc2ncccc2C)c(O)c2ccccc21	none
CCCNC(=O)OC[C@H]1O[C@H](CCO/N=C/[C@@H](OC)[C@H](C)/C=C/CC(=O)OC)C=C[C@@H]1Oc1ccc(OC)cc1	none (no result: KCNK3 block) | KCNK9 block conf inactive | Kir2-1 spec inactive | HEK293 Tl ctr inactive
CCOC(CCn1c(SCC(=O)Nc2cc(C)on2)nc2ccccc2c1=O)OCC	none
O=C(Cc1ccc(Br)cc1)OCC(=O)N1CCc2ccccc2C1	none | KCNK9 block conf inactive | Kir2-1 spec inactive | HEK293 Tl ctr inactive
O=C(COc1cc(O)c2c(=O)cc(-c3ccccc3)oc2c1)c1ccccc1	KCNK9 inh -8.73 | KCNK9 block conf 44.0% | Kir2-1 spec inactive | HEK293 Tl ctr 30.5%
O=C(Nc1cccc(-c2nnc(-c3ccccc3)o2)c1)c1ccc(Br)o1	KCNK9 inh -20 | KCNK9 block conf 44% | Kir2-1 spec inactive | HEK293 Tl ctr inactive
COc1ccc(-c2cc(=O)n(-c3ccc([N+](=O)[O-])cc3)[nH]2)cc1	none | KCNK9 block conf inactive | Kir2-1 spec inactive | HEK293 Tl ctr inactive
CCOc1ccc2c(c1)-c1c(ssc1=S)C(C)(C)N2C(=O)CSC1=NCCS1	KCNK9 inh -13 | KCNK9 block conf 70% | Kir2-1 spec inactive | HEK293 Tl ctr 34%
O=C(CN1c2ccccc2S(=O)(=O)c2ccccc21)NCc1ccc(F)cc1	none
CCCCCOC(=O)c1ccc(OC(=O)c2cncc(Br)c2)cc1	none
Cc1cc(C)c(S(=O)(=O)c2ccc(C(C)(C)C)cc2)c(Cl)n1	none | KCNK9 block conf inactive | Kir2-1 spec inactive | HEK293 Tl ctr inactive
CCOC(=O)c1c(C)[nH]c(N=Nc2cccc(OC)c2)c1C	KCNK9 inh -12 | KCNK9 block conf 62% | Kir2-1 spec inactive | HEK293 Tl ctr inactive
CC(=O)Nc1ccc(NC(=O)CSc2nnc(N)n2-c2ccccc2)cc1	none (no result: KCNQ1 inh, KCNQ1 act, KCNK9 inh, hERG rescue)
CC(=O)c1cccc(NC(=S)Nc2ccn(Cc3cccc4ccccc34)n2)c1	none | KCNK9 block conf inactive | Kir2-1 spec inactive | HEK293 Tl ctr inactive
COc1ccccc1C1CCN(Cc2cccc3ccccc23)CC1	none | KCNK9 block conf inactive | Kir2-1 spec inactive | HEK293 Tl ctr 27%
CCOc1ccc(S(=O)(=O)N2CCCC(C(=O)NCC3CCCO3)C2)cc1Cl (stereo not given)	none
Cc1ccccc1C(=NC(=O)c1ccccc1)c1ccccc1	KCNK9 inh -10 | KCNK9 block conf 47% | Kir2-1 spec inactive | HEK293 Tl ctr 46%
Cc1cccc(C(=O)N2CCCC(Nc3ccc(C)c(C)c3)C2)n1 (stereo not given)	none | KCNK9 block conf inactive | Kir2-1 spec inactive | HEK293 Tl ctr inactive
CCn1cc(C(=O)N2CCCC(C(=O)c3ccc4ccccc4c3)C2)cn1 (stereo not given)	none | KCNK9 block conf inactive | Kir2-1 spec inactive | HEK293 Tl ctr inactive
C=CCSc1nc(-c2ccc(OC)cc2)c(C#N)c(=O)n1CC=C	KCNK9 inh -8.73 | KCNK9 block conf inactive | Kir2-1 spec inactive | HEK293 Tl ctr inactive
COc1ccc(-c2nc3n(c(=O)c2C#N)CCS3)cc1	none
O=C(COc1ccc2ccccc2c1Br)Nc1ccncc1	none
CC(/C=N/Nc1nc(N2CCCCC2)nc(N2CCCCC2)n1)=C\c1ccccc1	KCNK9 inh -12.2 | KCNK9 block conf 55.0% | Kir2-1 spec inactive | HEK293 Tl ctr 27.0%
Cc1nn(Cc2ccccc2)c(=O)n1N(C)c1ncc(C(F)(F)F)cc1Cl	none | KCNK9 block conf inactive | Kir2-1 spec inactive | HEK293 Tl ctr inactive
Cc1ccc(OCc2cc(C(=O)N(CCO)Cc3cccs3)no2)cc1C	none
Cc1ccccc1C(=O)NC(=S)NCCC1=CCCCC1	none | KCNK9 block conf inactive | Kir2-1 spec inactive | HEK293 Tl ctr inactive
CC1CCc2sc3nc(NCc4ccco4)n4ncnc4c3c2C1 (stereo not given)	none
CC(C)n1cc(CN2CCC(Oc3ccc(C(=O)N4CCCCC4)cc3)CC2)cn1	none
Cc1ccc(NC(=O)CN2CCc3cc4c(cc3C2C)OCCCO4)cc1C (stereo not given)	none | KCNK9 block conf inactive | Kir2-1 spec inactive | HEK293 Tl ctr 31.0%
O=C(NCc1ccccc1Cl)c1ccc(S(=O)(=O)NCc2ccco2)cc1	none (no result: KCNQ1 inh, KCNQ1 act, KCNK9 inh, hERG rescue)
C=C1C(C(=O)N2CCOCC2)C1C(=O)N1CCOCC1 (stereo not given)	none
NNC(=O)CSc1nc(-c2ccccc2)cn1-c1ccccc1	none
CCCCCCCCNc1nc(Cl)nc(NCc2ccco2)n1	none
CN(C)C(C(=O)Nc1cc(Cl)cc(Cl)c1)c1ccccc1 (stereo not given)	KCNK9 inh -10 | KCNK9 block conf 44% | Kir2-1 spec inactive | HEK293 Tl ctr 30%
COc1ccc2cc(C(=O)C3CCCN(C(=O)/C=C/c4ccccn4)C3)ccc2c1 (stereo not given)	none | KCNK9 block conf inactive | Kir2-1 spec inactive | HEK293 Tl ctr inactive
